MEKK2 mut-MEK5 – signal of MEK5 binding to mutant human MEKK2 PB1 domain | percent response, % at 10 µM | bead flow cytometry, Alexa488-MEK5 binding to MEKK2 mutant | hit rate 0.35% among 290,000; in the data active = percent response above about 24%, passing the limit was not always enough
UBC13 polyUb – human UBC13 polyubiquitination inhibition; P61088; UBC13 polyubiquitin chain formation, TR-FRET; inhibition, % at 20 µM; hit rate 0.47% among 330,000; AID 485273; in the data active = inhibition above about 45%, passing the limit was not always enough
Target sequence (P61088 whole entry, looked up): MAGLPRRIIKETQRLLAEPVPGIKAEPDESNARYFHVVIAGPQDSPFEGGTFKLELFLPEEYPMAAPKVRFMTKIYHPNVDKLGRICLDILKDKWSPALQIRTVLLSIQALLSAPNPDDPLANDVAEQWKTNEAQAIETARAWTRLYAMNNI
MEKK2wt PB1 HTS – raises or lowers MEK5 binding to wildtype human MEKK2 PB1 domain; hit rate 1.1% among 290,000; Q9Y2U5; AID 1531; bead flow cytometry, Alexa488-MEK5 binding to MEKK2 WT; actives lie on both sides; binding response (% of control), % at 10 µM; in the data active = binding response below about 67% or above about 130%
MEKK3 PB1 HTS – MEKK3-MEK5 PB1 interaction, increase or decrease; Q99759; bead-based flow cytometry, Alexa488-MEK5 binding to MEKK3; actives lie on both sides; 0 = blocked by unlabeled MEK5, 100 = vehicle; binding response (% of control), % at 10 µM; hit rate 1.4% among 290,000; AID 1529;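 active = binding response more than 3 SD above or below the average of its plate-row segment, actives on both sides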;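 also: Alexa488 bead fluorescence after subtracting the streptavidin-only scavenger bead signal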
UCH37 DUB inh – human UCH37 deubiquitinating enzyme inhibition; Q9Y5K5; purified proteasome/UCH37, Ub-AMC cleavage fluorescence; inhibition, % (concentration not given with the values); hit rate 0.33% among 330,000; AID 588478;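 active = mean inhibition over replicate wells above about 20%, limit read from the data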;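 also: 0% = compound-free wells with enzyme and 100% = wells lacking proteasome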
Target sequence (Q9Y5K5 whole entry, looked up): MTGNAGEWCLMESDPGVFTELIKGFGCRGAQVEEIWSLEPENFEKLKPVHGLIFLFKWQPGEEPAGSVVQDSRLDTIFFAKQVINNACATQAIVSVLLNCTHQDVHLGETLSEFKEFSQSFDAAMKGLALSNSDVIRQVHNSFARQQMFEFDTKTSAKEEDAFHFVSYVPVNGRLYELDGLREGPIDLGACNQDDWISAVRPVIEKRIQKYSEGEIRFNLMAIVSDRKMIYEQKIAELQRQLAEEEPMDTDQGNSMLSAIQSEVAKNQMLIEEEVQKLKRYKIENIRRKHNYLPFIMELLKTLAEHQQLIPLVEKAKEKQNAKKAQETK
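Material: human UCH37 enzyme supplied as purified proteasome complex / Amount: 0.15 nM proteasome as dispensed / Buffer or medium: pH 7.4 Tris-HCl (50 mM) with ovalbumin, ATP-MgCl2, DTT / Times: preincubation 30 min, reaction 25 min, room temperature / Technique: AMC fluorescence from Ub-AMC cleavage, excitation 355 nm, emission 460 nm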
Apaf1 inhib – inhibitors of human Apaf-1 apoptosome; O14727; reconstituted apoptosome caspase-3 activity, DEVD-Rh110 fluorescence; inhibition, % at 20 µM; hit rate 0.71% among 330,000; AID 489030; active = inhibition of at least 40% at 20 µM;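 also: plate controls were DMSO wells for no effect and DEVD-CHO caspase inhibitor wells for full effect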
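System – cell-free apoptosome with Apaf-1, procaspase-3 and caspase-9 · Buffer or medium – pH 7.5 Hepes buffer with CHAPS, BSA, DTT · Also added – cytochrome c with DEVD-Rh110 · Times – 30 min compound preincubation, 50 min activation, room temperature · Technique – Rh110 fluorescence intensity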
MEKK2wt confirm – raises or lowers MEK5 binding to wildtype human MEKK2, retest | shares compounds with MEKK3 PB1 HTS | bead flow cytometry, Alexa488-MEK5 binding to MEKK2 WT; actives lie on both sides | binding response (% of control), % at 10 µM | hit rate 2.4% among 5,900; in the data active = binding response below about 16% or above about 210%; inactive = in between
MEKK2mut confirm – signal of MEK5 binding to mutant human MEKK2, retest | shares compounds with MEKK3 PB1 HTS | bead flow cytometry, Alexa488-MEK5 binding to MEKK2 mutant | percent response, % at 10 µM | hit rate 2% among 5,900 | AID 1893; in the data active = percent response mostly above about 71%, no sharp cut-off; inactive = mostly below about 38%;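 also: higher means compound restores mutant binding toward wildtype level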
MEKK3 confirm – MEKK3-MEK5 PB1 inhibition, single concentration confirmation; hit rate 1.8% among 5,900; binding response (% of control), % at 10 µM; shares compounds with MEKK3 PB1 HTS; bead flow cytometry, Alexa488-MEK5 binding to MEKK3; hits give low values; AID 1894;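 active = binding response below 72% of control, or above a set upper limit, though filed actives all read lower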;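 also: 100% = DMSO only wells and 0% = binding blocked by excess unlabeled MEK5; lower values mean stronger disruption of MEK5 binding to MEKK3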
The depositor's hits bear a star; x = no result shown; [ ] = remark or other dose. An excerpt weighted towards active compounds, which were near 3% of everything screened.

SMILES	MEKK2 mut-MEK5	UBC13 polyUb	MEKK2wt PB1 HTS	MEKK3 PB1 HTS	UCH37 DUB inh	Apaf1 inhib	MEKK2wt confirm	MEKK2mut confirm	MEKK3 confirm
Cc1cc(OCC(=O)Nc2cc(C(C)(C)C)on2)ccc1[N+](=O)[O-]	7	3	104	101	0	27	x	x	x
Oc1ccccc1C=NCCN=Cc1ccccc1O	2	11	93	104	3	-6	x	x	x
C/C(=N\Nc1nc2ccccc2[nH]1)c1cc2ccccc2o1	6	4	140*	137*	x	15	127	10	99
COCCNC(=O)CNC(=O)c1nn(-c2ccc(OC)c(Cl)c2)c(=O)c2ccccc12	10	-5	135*	143*	-1	0	103	4	103
CC1CC(C)CN(C(=O)CN2CCN(Cc3ccc(Cl)cc3)C2=O)C1 (centres undefined)	6	-8	122	128*	-2	17	103	1	98
CC1=CC2=NC(=O)CC(C)(C(=O)N(CC(=O)NC3CCCC3)c3cc(C)cc(C)c3)N2C=C1 (centres undefined)	6	5	128	150*	-62	0	104	8	103
COc1ccc(Cc2ccccc2C(=O)O)cc1	x	x	x	x	-1	x	x	x	x
O=C(O)c1ccccc1/C=N/N1CCN(C2c3ccccc3-c3ccccc32)CC1	-36	-1	68	71*[inhibitor]	x	10	108	0	105
Cc1ccc(S(=O)(=O)N/N=C\c2ccc(C)o2)cc1	1	-1	100	98	x	-14	x	x	x
CCOC(=O)NC(=S)c1ccc[nH]1	0	-17	97	93	11	7	x	x	x
COC(=O)CCC(=O)OC1(C)C(=O)C=C2C=C(C3CC3)N(c3ccc(CO)cc3)C=C2C1=O (centres undefined)	-2	-62	97	100	x	6	x	x	x
CC(C)COP(=O)(OCC(C)C)C(O)c1ccc2c(c1)OCO2 (centres undefined)	26	4	121	130*	1	-2	98	-5	100
CC(C)n1c(=O)c2c(O)cc(=O)oc2c2ccccc21	-3	1	93	97	-18	8	x	x	x
O=C(NCCCO)c1ccc2nc(-c3ccco3)c(-c3ccco3)nc2c1	-3	x	94	96	-29	x	x	x	x
COc1cc(CN2CCN(c3ccccc3C)CC2)cc([N+](=O)[O-])c1O	-16	-31	49*[inhibitor]	62*[inhibitor]	6	10	101	2	100
S=C(Nc1ccc(Br)cc1Cl)N1CCCC1	4	2	104	102	0	-3	x	x	x
COC(=O)c1ccc(C(=O)N2CCCC(CNC(=O)c3ccccc3Cl)C2)cc1 (centres undefined)	-8	-3	85	94	1	0	x	x	x
O=C1CCCCCCCN1Cc1ccccc1	x	-6	x	x	0	6	x	x	x
c1ccc(CCCCc2ccccn2)cc1	x	x	x	x	1	x	x	x	x
Fc1ccc(C(c2nnnn2Cc2cccs2)N2CCN(c3ccccc3)CC2)cc1 (centres undefined)	2	-4	102	106	3	20	x	x	x
CCOC(=O)NN1C(=O)c2ccccc2NC1c1ccc(N(C)C)cc1 (centres undefined)	1	6	109	144*	-33	-3	103	10	107
COc1ccc(-c2noc(CCC(=O)Nc3ccc(C)c(C)c3)n2)cc1	-22	13	-7.0*[inhibitor]	0.0*[inhibitor]	4	-4	106	1	100

Assay outcomes: PubChem BioAssay, several laboratories
